Test results reported in ChEMBL document CHEMBL4390664, “3,5-Diaryl-1H-pyrazolo[3,4-b]pyridines as potent tubulin polymerization inhibitors: Rational design, synthesis and biological evaluation” (Eur J Med Chem, 2019).
Activity calls are given as the source filed them. The rule behind the calls is not given here.

Assays:
[1] = tested on: SGC-7901; assay: Antiproliferative activity against human SGC7901 cells assessed as reduction in cell growth incubated for 72 hrs by MTT assay; assay type: functional, cell-based; settings: SGC-7901, 72 h
[2] = tested on: A549; assay: Antiproliferative activity against human A549 cells assessed as reduction in cell growth incubated for 72 hrs by MTT assay; assay type: functional, cell-based; settings: A549, 72 h
[3] = tested on: HeLa; assay: Antiproliferative activity against human HeLa cells assessed as reduction in cell growth incubated for 72 hrs by MTT assay; assay type: functional, cell-based
[4] = tested on: L929; assay: Cytotoxicity against mouse L929 cells assessed as reduction in cell growth incubated for 72 hrs by MTT assay; assay type: cell-based; settings: L929, 72 h
[5] = tested on: SGC-7901; assay: Induction of morphological changes in human SGC7901 cells assessed as destruction of cytoskeleton at 36 nM incubated for 24 hrs by immunofluorescence assay; assay type: functional, cell-based
Method in brief: (§1)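 SGC-7901 cells were exposed to compound at 26 or 36 nM for 24 h, then immunostained. Microtubules and unassembled tubulin were stained green and nuclei blue. Microtubule network and cell morphology were examined by fluorescence imaging.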

[6] = tested on: SGC-7901; assay: Induction of morphological changes in human SGC7901 cells assessed as cell rounding at 36 nM incubated for 24 hrs by immunofluorescence assay; assay type: functional, cell-based; method in brief: as §1
[7] = tested on: SGC-7901; assay: Induction of morphological changes in human SGC7901 cells assessed as formation of multinucleated cells at 36 nM incubated for 24 hrs by immunofluorescence assay; assay type: functional, cell-based; method in brief: as §1
[8] = tested on: SGC-7901; assay: Cell cycle arrest in human SGC7901 cells assessed as decrease of G1 cell population at 36 nM incubated for 0 to 72 hrs by flow cytometry analysis; assay type: functional, cell-based
[9] = tested on: SGC-7901; assay: Cell cycle arrest in human SGC7901 cells assessed as increase of G2/M cell population at 36 nM incubated for 0 to 72 hrs by flow cytometry analysis; assay type: functional, cell-based
[10] = tested on: SGC-7901; assay: Induction of multinucleated cell formation in human SGC7901 cells at 36 nM incubated for 0 to 72 hrs by flow cytometry analysis; assay type: functional, cell-based
[11] = biological target: T1, Tubulin (Sus scrofa) (UniProt P02554+P02550); assay: Inhibition of porcine brain tubulin polymerization at 10 uM measured at 1 min intervals for 80 mins by fluorimetry
[12] = tested on: SGC-7901; assay: Induction of morphological changes in human SGC7901 cells assessed as destruction of cytoskeleton at 26 nM incubated for 24 hrs by immunofluorescence assay; assay type: functional, cell-based; method in brief: as §1
[13] = tested on: SGC-7901; assay: Induction of morphological changes in human SGC7901 cells assessed as cell rounding at 26 nM incubated for 24 hrs by immunofluorescence assay; assay type: functional, cell-based; method in brief: as §1
[14] = tested on: SGC-7901; assay: Induction of morphological changes in human SGC7901 cells assessed as formation of multinucleated cells at 26 nM incubated for 24 hrs by immunofluorescence assay; assay type: functional, cell-based; method in brief: as §1
[15] = tested on: SGC-7901; assay: Cell cycle arrest in human SGC7901 cells assessed as accumulation of G2/M cell population at 26 nM incubated for 12 hrs by flow cytometry analysis (reference value: 24.47%); assay type: functional
[16] = biological target: T1, Tubulin (Sus scrofa); assay: Inhibition of porcine brain tubulin polymerization measured at 1 min intervals for 80 mins by fluorimetry
[17] = biological target: T1, Tubulin (Sus scrofa); assay: Inhibition of porcine brain tubulin polymerization at 12.5 to 100 uM measured at 1 min intervals for 80 mins by fluorimetry

T1 sequence (P02550 whole entry, looked up): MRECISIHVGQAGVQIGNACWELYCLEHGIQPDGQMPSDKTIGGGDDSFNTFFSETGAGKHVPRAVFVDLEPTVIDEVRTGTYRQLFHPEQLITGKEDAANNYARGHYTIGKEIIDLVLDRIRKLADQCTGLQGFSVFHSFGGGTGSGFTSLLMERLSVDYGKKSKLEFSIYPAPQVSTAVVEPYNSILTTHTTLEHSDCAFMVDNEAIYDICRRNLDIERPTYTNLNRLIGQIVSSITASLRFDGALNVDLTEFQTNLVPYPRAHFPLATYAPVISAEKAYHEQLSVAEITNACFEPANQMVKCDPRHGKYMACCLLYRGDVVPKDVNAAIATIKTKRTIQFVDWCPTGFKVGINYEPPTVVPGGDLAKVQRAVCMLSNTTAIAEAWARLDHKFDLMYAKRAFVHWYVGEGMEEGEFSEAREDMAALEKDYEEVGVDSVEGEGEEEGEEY
T1 sequence (P02554 whole entry, looked up): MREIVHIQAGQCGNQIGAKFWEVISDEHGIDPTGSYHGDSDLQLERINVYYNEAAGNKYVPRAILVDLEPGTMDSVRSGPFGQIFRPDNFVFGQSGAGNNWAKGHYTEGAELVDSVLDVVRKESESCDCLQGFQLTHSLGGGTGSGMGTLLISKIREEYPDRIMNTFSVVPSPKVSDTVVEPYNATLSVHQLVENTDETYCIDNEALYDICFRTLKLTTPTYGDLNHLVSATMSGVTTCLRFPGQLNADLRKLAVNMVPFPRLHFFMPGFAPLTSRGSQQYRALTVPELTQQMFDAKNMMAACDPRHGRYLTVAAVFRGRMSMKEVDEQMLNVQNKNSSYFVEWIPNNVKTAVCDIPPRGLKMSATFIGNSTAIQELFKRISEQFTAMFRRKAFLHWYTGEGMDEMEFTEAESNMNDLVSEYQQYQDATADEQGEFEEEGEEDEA

Compound | IC50 [1] | IC50 [2] | IC50 [3] | further results
COc1ccc(-c2n[nH]c3ncc(-c4ccc(C)cc4N)cc23)cc1 | > 30 µM | > 30 µM | > 30 µM | 
COc1cc(C(=O)c2csc(-c3ccccc3)n2)cc(OC)c1OC | 0.018 µM |  | 0.024 µM | IC50 [4]: 25.8 µM; Activity [5]: Active; Activity [6]: Active; Activity [7]: Active; Activity [8]: Active; Activity [9]: Active; Activity [10]: Active; inhibition [11]: Active
COc1cc(-c2n[nH]c3ncc(-c4ccc(Br)cc4)cc23)cc(OC)c1OC | 20.2 µM | 17.4 µM | 10.9 µM | 
COc1ccc(-c2cnc3[nH]nc(-c4cc(OC)c(OC)c(OC)c4)c3c2)cc1 | 0.13 µM | > 30 µM | 0.28 µM | 
COc1cc(-c2n[nH]c3ncc(-c4ccc(F)cc4N)cc23)cc(OC)c1OC | 0.4 µM | 1.31 µM | 0.081 µM | 
COc1cc(-c2n[nH]c3ncc(-c4ccc(C)cc4)cc23)cc(OC)c1OC | 0.013 µM | 0.082 µM | 0.045 µM | IC50 [4]: 37.5 µM; Activity [12]: Active; Activity [13]: Active; Activity [14]: Active; Activity [15]: 59.62%; inhibition [16]: Dose-dependent effect; inhibition [17]: Active
CNc1cc(C)ccc1-c1cnc2[nH]nc(-c3cc(OC)c(OC)c(OC)c3)c2c1 | 6.31 µM | 9.25 µM | 3.84 µM | 
COc1ccc(-c2n[nH]c3ncc(-c4ccc(C)cc4)cc23)cc1OC | > 30 µM | > 30 µM | > 30 µM | 
COc1ccc(-c2n[nH]c3ncc(-c4ccc(C)cc4)cc23)cc1 | > 30 µM | > 30 µM | > 30 µM | 
COc1cccc(-c2cnc3[nH]nc(-c4cc(OC)c(OC)c(OC)c4)c3c2)c1 | 1.91 µM | 7.66 µM | 0.46 µM | 
COc1cc(-c2n[nH]c3ncc(-c4ccc(Cl)cc4)cc23)cc(OC)c1OC | 4.82 µM | 14.6 µM | 0.87 µM | 
COc1cc(-c2n[nH]c3ncc(-c4ccc(Cl)cc4N)cc23)cc(OC)c1OC | 0.58 µM | 3.24 µM | 0.36 µM | 
COc1ccc(-c2n[nH]c3ncc(-c4ccc(C)cc4N)cc23)cc1OC | > 30 µM | > 30 µM | > 30 µM | 
COc1cc(-c2n[nH]c3ncc(-c4cc(C)ccc4N)cc23)cc(OC)c1OC | 0.62 µM | 4.43 µM | 0.38 µM | 
COc1cc(-c2n[nH]c3ncc(-c4ccccc4)cc23)cc(OC)c1OC | 0.037 µM | 0.65 µM | 0.057 µM | 
CNc1cc(F)ccc1-c1cnc2[nH]nc(-c3cc(OC)c(OC)c(OC)c3)c2c1 | 3.76 µM | 4.27 µM | 1.67 µM | 
COc1cc(-c2n[nH]c3ncc(-c4ccc(Br)cc4N)cc23)cc(OC)c1OC | 5.52 µM | 8.47 µM | 2.61 µM | 
COc1cc(-c2n[nH]c3ncc(-c4ccc(C)cc4N)cc23)cc(OC)c1OC | 0.23 µM | 7.83 µM | 0.16 µM | 
CNc1cc(Cl)ccc1-c1cnc2[nH]nc(-c3cc(OC)c(OC)c(OC)c3)c2c1 | 8.48 µM | 14 µM | 6.49 µM | 
COc1cc(-c2n[nH]c3ncc(-c4cccc(C)c4)cc23)cc(OC)c1OC | 0.051 µM | > 30 µM | 0.086 µM | 
COc1cc(-c2n[nH]c3ncc(-c4ccccc4N)cc23)cc(OC)c1OC | 4.37 µM | 1.42 µM | 2.55 µM | 
COc1ccc(N)c(-c2cnc3[nH]nc(-c4cc(OC)c(OC)c(OC)c4)c3c2)c1 | 9.51 µM | 10.2 µM | 4.93 µM | 
COc1ccc(-c2cnc3[nH]nc(-c4cc(OC)c(OC)c(OC)c4)c3c2)c(N)c1 | 3.73 µM | 5.36 µM | 1.44 µM | 
COc1cc(-c2n[nH]c3ncc(-c4ccc(F)cc4)cc23)cc(OC)c1OC | 2.31 µM | > 30 µM | 0.89 µM | 
